Source: ChEMBL document CHEMBL2157882, “Structure-activity relationship study of pyrimido[1,2-c][1,3]benzothiazin-6-imine derivatives for potent anti-HIV agents” (Bioorg Med Chem, 2012)

Experiments:
[1] = tested on: Human immunodeficiency virus 1; experiment: Antiviral activity against HIV 1 in HeLa-CD4/CCR5 cells assessed as inhibition of viral infectivity after 48 hrs by MAGI assay; type: functional, organism-based; settings: Human immunodeficiency virus 1, MAGI-CCR5, 48 h
In short: (§1)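 HeLa-CD4/CCR5-LTR/β-gal target cells at 10⁴ cells/well, plated the day before infection; inoculated with virus at 60 MAGI U/well and cultured with graded compound concentrations in fresh medium. After 48 h, X-Gal-stained blue cells were counted per well. EC50 (50% block of infection) was interpolated from the two concentrations bracketing 50% inhibition; three independent experiments.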

[2] = tested on: Human immunodeficiency virus 1; experiment: Antiviral activity against HIV 1 BaL in HeLa-CD4/CCR5 cells assessed as inhibition of viral infectivity after 48 hrs by MAGI assay; type: functional, organism-based; settings: Human immunodeficiency virus 1, BaL, MAGI-CCR5, 48 h; in short: as §1
[3] = tested on: Human immunodeficiency virus 1; experiment: Ratio of PD 404182 EC50 to compound EC50 for HIV 1 BaL in HeLa-CD4/CCR5 cells assessed as inhibition of viral infectivity after 48 hrs by MAGI assay; type: functional
[4] = tested on: Human immunodeficiency virus 1; experiment: Antiviral activity against HIV 1 NL4-3 in HeLa-CD4/CCR5 cells assessed as inhibition of viral infectivity after 48 hrs by MAGI assay; type: functional, organism-based; settings: Human immunodeficiency virus 1, NL4-3, MAGI-CCR5, 48 h; in short: as §1
[5] = tested on: Human immunodeficiency virus 1; experiment: Ratio of PD 404182 EC50 to compound EC50 for HIV 1 NL4-3 in HeLa-CD4/CCR5 cells assessed as inhibition of viral infectivity after 48 hrs by MAGI assay; type: functional
[6] = tested on: Human immunodeficiency virus 2; experiment: Antiviral activity against HIV 2 EHO in HeLa-CD4/CCR5 cells assessed as inhibition of viral infectivity after 48 hrs by MAGI assay; type: functional, organism-based; settings: Human immunodeficiency virus 2, EHO, MAGI-CCR5, 48 h; in short: as §1
[7] = tested on: Human immunodeficiency virus 2; experiment: Ratio of PD 404182 EC50 to compound EC50 for HIV 2 EHO in HeLa-CD4/CCR5 cells assessed as inhibition of viral infectivity after 48 hrs by MAGI assay; type: functional
[8] = tested on: Human immunodeficiency virus 2; experiment: Ratio of PD 404182 EC50 to compound EC50 for HIV 2 ROD in HeLa-CD4/CCR5 cells assessed as inhibition of viral infectivity after 48 hrs by MAGI assay; type: functional, ISOLATE ROD
[9] = tested on: Human immunodeficiency virus 2; experiment: Antiviral activity against HIV 2 ROD in HeLa-CD4/CCR5 cells assessed as inhibition of viral infectivity after 48 hrs by MAGI assay; type: functional, organism-based; settings: Human immunodeficiency virus 2, ISOLATE ROD, MAGI-CCR5, 48 h; in short: as §1
HeLa = experiment: Cytotoxicity against human HeLa cells expressing CD4/CCR5 at 10 uM; type: cell-based
[10] = Cytotoxicity against human HeLa cells expressing CD4/CCR5; type: cell-based
[11] = Therapeutic index, ratio of CC50 for HeLa-CD4/CCR5 cells to EC50 for HIV 1 in HeLa-CD4/CCR5 cells assessed as inhibition of viral infectivity; type: cell-based; settings: human, read-out: Ratio CC50/EC50

| Structure (SMILES) | EC50 [1] | other results |
| --- | --- | --- |
| CC1(C)CN=C2c3ccccc3SC(=N)N2C1 | 240 nM | – |
| N=C1Sc2cc(Br)ccc2C2=NCC3(CCN(C(N)=O)CC3)CN12 | > 10000 nM | – |
| N=C1Sc2cc(Br)ccc2C2=NCCCN12 | 250 nM | – |
| N=C1Sc2cc(-c3cc4ccccc4o3)ccc2C2=NCCCN12 | 200 nM | – |
| N=C1Sc2cc(-c3ccsc3)ccc2C2=NCCCN12 | 220 nM | – |
| N=C1Sc2cc(-c3cc4ccccc4s3)ccc2C2=NCCCN12 | 260 nM | – |
| N=C1Sc2cc(-n3cccn3)ccc2C2=NCCCN12 | 420 nM | – |
| N=C1Sc2cc(-n3ccnc3)ccc2C2=NCCCN12 | 5120 nM | – |
| N=C1Sc2cc(Br)ccc2C2=NCC3(CCCCC3)CN12 | 250 nM | – |
| N=C1Sc2cc(Br)ccc2C2=NCC3(CCOCC3)CN12 | 1730 nM | – |
| COc1ccc(CN2CCC3(CC2)CN=C2c4ccc(Br)cc4SC(=N)N2C3)cc1 | 1450 nM | – |
| COC(=O)N1CCC2(CC1)CN=C1c3ccc(Br)cc3SC(=N)N1C2 | 440 nM | – |
| CC(=O)N1CCC2(CC1)CN=C1c3ccc(Br)cc3SC(=N)N1C2 | 2740 nM | – |
| CS(=O)(=O)N1CCC2(CC1)CN=C1c3ccc(Br)cc3SC(=N)N1C2 | 1810 nM | – |
| COc1cc(-c2ccc3c(c2)SC(=N)N2CCCN=C32)cc(OC)c1OC | 250 nM | – |
| COc1ccc(-c2ccc3c(c2)SC(=N)N2CCCN=C32)cc1Cl | 320 nM | – |
| COc1ccc(Cl)cc1-c1ccc2c(c1)SC(=N)N1CCCN=C21 | 480 nM | – |
| N=C1Sc2cc(-c3ccc4ccccc4c3)ccc2C2=NCCCN12 | 200 nM | – |
| N=C1Sc2cc(-c3cccc4ccccc34)ccc2C2=NCCCN12 | 390 nM | – |
| N=C1Sc2cc(-c3ccc4c(c3)OCO4)ccc2C2=NCCCN12 | 150 nM | EC50 [2]: 130 nM; Ratio EC50 [3]: 3; EC50 [4]: 230 nM; Ratio EC50 [5]: 2; EC50 [6]: 140 nM; Ratio EC50 [7]: 2; Ratio EC50 [8]: 3; EC50 [9]: 100 nM |
| N=C1Sc2cc(-c3ccc4c(c3)OCCO4)ccc2C2=NCCCN12 | 260 nM | – |
| N=C1Sc2cc(-c3ccc4ncccc4c3)ccc2C2=NCCCN12 | 250 nM | – |
| N=C1Sc2cc(-c3ccc4c(C(=O)C(F)(F)F)c[nH]c4c3)ccc2C2=NCCCN12 | > 1000 nM | Activity (HeLa): Toxic |
| N=C1Sc2cc(-c3ccc4[nH]cc(C(=O)C(F)(F)F)c4c3)ccc2C2=NCCCN12 | > 1000 nM | Activity (HeLa): Toxic |
| N=C1Sc2cc(-c3cccnc3)ccc2C2=NCCCN12 | 450 nM | – |

| Structure (SMILES) | EC50 [1] | other results |
| --- | --- | --- |
| N=C1Sc2cc(-c3ccncc3)ccc2C2=NCCCN12 | 540 nM | – |
| N=C1Sc2cc(-c3ccco3)ccc2C2=NCCCN12 | 260 nM | – |
| CSc1ccc(-c2ccc3c(c2)SC(=N)N2CCCN=C32)cc1 | 200 nM | – |
| N=C1Sc2cc(-c3ccc(OC(F)(F)F)cc3)ccc2C2=NCCCN12 | 380 nM | – |
| COC(=O)c1cccc(-c2ccc3c(c2)SC(=N)N2CCCN=C32)c1 | 390 nM | – |
| N#Cc1cccc(-c2ccc3c(c2)SC(=N)N2CCCN=C32)c1 | 1170 nM | – |
| N=C1Sc2cc(-c3cccc([N+](=O)[O-])c3)ccc2C2=NCCCN12 | 1260 nM | – |
| CC(=O)Nc1cccc(-c2ccc3c(c2)SC(=N)N2CCCN=C32)c1 | > 10000 nM | – |
| CS(=O)(=O)Nc1cccc(-c2ccc3c(c2)SC(=N)N2CCCN=C32)c1 | > 10000 nM | – |
| N=C1Sc2cc(-c3cccc(O)c3)ccc2C2=NCCCN12 | 2620 nM | – |
| COc1cccc(-c2ccc3c(c2)SC(=N)N2CCCN=C32)c1 | 150 nM | – |
| CC(C)Oc1cccc(-c2ccc3c(c2)SC(=N)N2CCCN=C32)c1 | 320 nM | – |
| N=C1Sc2cc(-c3cccc(-c4ccccc4)c3)ccc2C2=NCCCN12 | 1350 nM | – |
| COc1ccccc1-c1ccc2c(c1)SC(=N)N1CCCN=C21 | 410 nM | – |
| N=C1Sc2cc(-c3ccccc3-c3ccccc3)ccc2C2=NCCCN12 | 320 nM | – |
| COc1ccc(-c2ccc3c(c2)SC(=N)N2CCCN=C32)cc1OC | 270 nM | – |
| N=C1Sc2cc(-c3ccccc3)ccc2C2=NCCCN12 | 240 nM | – |
| COC(=O)c1ccc(-c2ccc3c(c2)SC(=N)N2CCCN=C32)cc1 | 810 nM | – |
| N#Cc1ccc(-c2ccc3c(c2)SC(=N)N2CCCN=C32)cc1 | 440 nM | – |
| N=C1Sc2cc(-c3ccc([N+](=O)[O-])cc3)ccc2C2=NCCCN12 | 460 nM | – |
| N=C1Sc2cc(-c3ccc(C(F)(F)F)cc3)ccc2C2=NCCCN12 | 550 nM | – |
| N=C1Sc2cc(-c3ccc(C(N)=O)cc3)ccc2C2=NCCCN12 | 8710 nM | – |
| COc1ccc(-c2ccc3c(c2)SC(=N)N2CCCN=C32)cc1 | 240 nM | – |
| N=C1Sc2ccccc2C2=NCCCN12 | 440 nM | EC50 [2]: 370 nM; EC50 [4]: 380 nM; EC50 [6]: 310 nM; CC50 [10]: > 100000 nM; selectivity ratio [11]: > 200; EC50 [9]: 300 nM |
| CC(O)c1cccc(-c2ccc3c(c2)SC(=N)N2CCCN=C32)c1 (racemic) | 1190 nM | – |
